{"data": "Results of several laboratories", "cell line": "HCT-116", "effect on": "cell growth or viability"}
{"Compound": "O=c1cc(OCc2cc(-c3ccccn3)no2)c2ccccc2o1", "test": "MTS", "setting": "72 h", "IC50": "> 100 µM"}
{"Compound": "COc1cccc2c1C(=O)c1c(O)c3c(c(O)c1C2=O)C[C@@](O)(C(=O)CO)C[C@@H]3O[C@H]1C[C@H](N)[C@H](O)[C@H](C)O1", "setting": "96 h", "IC50": "0.00382 µM"}
{"Compound": "O=[N+]([O-])c1cc(I)c(O)c(C=NNc2ccc(Br)cc2)c1", "test": "MTT", "setting": "24 h", "IC50": "15.3 µM"}
{"Compound": "FC(F)(F)c1cc(OCc2cc(-c3ccccc3)no2)c2ccccc2n1", "test": "MTS", "setting": "72 h", "IC50": "> 100 µM"}
{"Compound": "O=P1(C2CCCCC2)CCCCC1", "test": "MTT", "setting": "72 h", "IC50": "13.8 µM"}
{"Compound": "Cc1cc(C)n(Cn2cnc3ccccc32)n1", "test": "MTT", "setting": "24 h", "IC50": "70.2 µM"}
{"Compound": "CC(C)c1ccc(/C=C2\\N=C(SCC(=O)c3ccccc3)N(c3ccccc3)C2=O)cc1", "test": "MTT", "IC50": "83.7 mg/L"}
{"Compound": "O=C(C=Cc1ccc(OCCCCOc2ccc(C=CC(=O)c3cccs3)cc2)cc1)c1cccs1", "test": "MTT", "setting": "48 h", "IC50": "278 µM"}
{"Compound": "O=[N+]([O-])c1ccc(O)c(C=NNc2ccc(Cl)cc2)c1", "test": "MTT", "setting": "24 h", "IC50": "11 µM"}
{"Compound": "COc1ccc(N(Cc2csc(-c3ccc(C)cc3)n2)C(=O)CCCCCC(=O)NO)cc1", "test": "MTT", "setting": "72 h", "IC50": "1.19 µM"}
{"Compound": "O=C1CS/C(=N\\c2cc(C(F)(F)F)ccc2-c2nnc(N3C(=O)CS/C3=N\\c3cc(O)cc(Br)c3)s2)N1c1cc(O)cc(Br)c1", "test": "MTT", "IC50": "78.1 µM"}
{"Compound": "O=C1C(=Nc2ccccc2Br)c2ccccc2N1Cc1ccccc1", "test": "MTT", "setting": "48 h", "IC50": "1.1 µM"}
{"Compound": "CC(C)c1ccc(/C=C2\\N=C(SCc3ccccc3)N(c3ccccc3)C2=O)cc1", "test": "MTT", "IC50": "72.9 mg/L"}
{"Compound": "c1ccc(-c2noc(-c3nn(Cc4ccncc4)c4ccccc34)n2)cc1", "setting": "48 h", "IC50": "47.5 µM"}
{"Compound": "COc1cccc(N=C2SCC(=O)N2c2nnc(-c3ccc(C(F)(F)F)cc3N=C3SCC(=O)N3c3cccc(OC)c3)s2)c1", "test": "MTT", "IC50": "71.4 µM"}
{"Compound": "O=C1C(=Nc2ccccc2I)c2ccccc2N1Cc1ccc(Br)cc1", "test": "MTT", "setting": "48 h", "IC50": "1.33 µM"}
{"Compound": "CC(=O)OC[C@H]1O[C@@H](n2cc(Cn3c(C(C)=O)nc4ccccc43)nn2)[C@H](OC(C)=O)[C@@H](OC(C)=O)[C@H]1OC(C)=O", "test": "LDH", "setting": "48 h", "IC50": "6.49 µM"}
{"Compound": "COc1cc(N=C2C(=O)N(Cc3ccccc3)c3ccccc32)cc(OC)c1", "test": "MTT", "setting": "48 h", "IC50": "8.73 µM"}
{"Compound": "Cc1cc(NS(=O)(=O)c2ccc(NC(=O)/C(C#N)=C/c3ccc(N4CCCCC4)cc3)cc2)no1", "test": "MTT", "setting": "48 h", "IC50": "14.5 µM"}
{"Compound": "Cc1cc2c(C(N)=O)cccc2n1-c1nc2c(c(NCc3cccnc3)n1)CCCN2", "test": "ATP luminescence", "setting": "72 h", "IC50": "1 µM"}
{"Compound": "COc1ccc2c(-c3ncc(-c4ccccc4)o3)nn(Cc3ccccc3)c2c1", "setting": "48 h", "IC50": "80.9 µM"}
{"Compound": "CC(C)c1cccc(C(C)C)c1N=C1C(=O)N(Cc2cccc(Cl)c2)c2ccccc21", "test": "MTT", "setting": "48 h", "IC50": "22.4 µM"}
{"Compound": "CONC(=O)Cc1c(C)n(-c2nc3c(c(NCc4ccccc4)n2)CCCN3)c2ccccc12", "test": "ATP luminescence", "setting": "72 h", "IC50": "4.2 µM"}
{"Compound": "O=C1C(=Nc2ccc(Cl)cc2Br)c2ccccc2N1Cc1ccc([N+](=O)[O-])cc1", "test": "MTT", "setting": "48 h", "IC50": "24.9 µM"}
{"Compound": "O=[N+]([O-])c1cc(I)c(O)c(C=NNc2ccc(C(F)(F)F)cc2)c1", "test": "MTT", "setting": "24 h", "IC50": "9.43 µM"}
{"Compound": "CCCNC(=S)N/N=C/c1cccc2cc3ccccc3nc12", "test": "MTT", "setting": "48 h", "IC50": "43.3 µM"}
{"Compound": "O=C(C=Cc1ccc(OCCOc2ccc(C=CC(=O)c3cccs3)cc2)cc1)c1cccs1", "test": "MTT", "setting": "48 h", "IC50": "17.1 µM"}
{"Compound": "O=C1CS/C(=N\\c2ccc(F)cc2O)N1c1nnc(-c2ccc(C(F)(F)F)cc2/N=C2\\SCC(=O)N2c2ccc(F)cc2O)s1", "test": "MTT", "IC50": "17.2 µM"}
{"Compound": "c1ccc2c(c1)ncn2Cn1cncn1", "test": "MTT", "setting": "24 h", "IC50": "102 µM"}
{"Compound": "O=c1[nH]cc(F)c(=O)[nH]1", "test": "MTT", "setting": "48 h", "IC50": "17 µM"}
{"Compound": "O=C1C(=Nc2cccc(Cl)c2)c2ccccc2N1Cc1ccc([N+](=O)[O-])cc1", "test": "MTT", "setting": "48 h", "IC50": "0.84 µM"}
{"Compound": "Fc1ccc2c(-c3ncc(-c4ccccc4)o3)nn(Cc3ccccc3)c2c1", "setting": "48 h", "IC50": "82.6 µM"}
{"Compound": "COc1ccc(NC(=S)N/N=C/c2cccc3cc4ccccc4nc23)cc1", "test": "MTT", "setting": "48 h", "IC50": "> 50 µM"}
{"Compound": "O=C1CSC(=Nc2cc(C(F)(F)F)ccc2-c2nnc(N3C(=O)CSC3=Nc3ccc([N+](=O)[O-])cc3)s2)N1c1ccc([N+](=O)[O-])cc1", "test": "MTT", "IC50": "74.4 µM"}
{"Compound": "CCc1ccc(N=C2C(=O)N(Cc3ccccc3)c3ccccc32)cc1", "test": "MTT", "setting": "48 h", "IC50": "0.9 µM"}
{"Compound": "O=C(CSc1nc2ccccc2s1)N/N=C/c1ccc(OCC(=O)Nc2ccc([N+](=O)[O-])cc2)cc1", "test": "MTS", "setting": "72 h", "IC50": "52.9 µM"}
{"Compound": "O=c1cc(OCc2cc(-c3ccccc3)no2)c2ccccc2o1", "test": "MTS", "setting": "72 h", "IC50": "> 100 µM"}
{"Compound": "COc1ccc(CNC(=O)Cn2cc(COc3ncnc4[nH]cnc34)nn2)cc1", "test": "MTT", "IC50": "> 100 µM"}
{"Compound": "C#Cc1cccc(Nc2ncnc3cc(OCCOC)c(OCCOC)cc23)c1", "test": "LDH", "setting": "48 h", "IC50": "5.14 µM"}
{"Compound": "Cc1nnc(-c2nn(Cc3ccc(Cl)cc3Cl)c3ccccc23)o1", "setting": "48 h", "IC50": "48.4 µM"}
{"Compound": "FC(F)(F)c1cc(OCc2cc(-c3ccc(Cl)cc3Cl)no2)c2ccccc2n1", "test": "MTS", "setting": "72 h", "IC50": "> 100 µM"}
{"Compound": "Cc1cc2c(C(N)=O)cccc2n1-c1nc2c(c(NCc3cccc(O)c3)n1)CCCN2", "test": "ATP luminescence", "setting": "72 h", "IC50": "0.7 µM"}
{"Compound": "COc1cccc(-c2cc(NCc3ccc4c(c3)OCO4)nc(N)n2)c1", "setting": "72 h", "IC50": "0.347 µM"}
{"Compound": "O=C1C(=Nc2ccc(Cl)cc2Br)c2ccccc2N1Cc1ccc(Br)cc1", "test": "MTT", "setting": "48 h", "IC50": "0.6 µM"}
